In ChEMBL document CHEMBL3576783, “Synthesis and evaluation of 1,2,4-triazolo[1,5-a]pyrimidines as antibacterial agents against Enterococcus faecium” (J Med Chem, 2015):
Converted amounts (≈) assume the structure as drawn.

What was measured:
Enterococcus faecium [1] = experiment: microbe, parasite or virus in culture; settings: NCTC 7171
Enterococcus faecium [2] = experiment: Antibacterial activity against vancomycin and teicoplanin-resistant Enterococcus faecium ATCC 700221 isolated from human faeces assessed as bacterial growth inhibition after 16-20 hrs by broth microdilution method; format: functional; settings: ATCC 700221, Feces
In short: (§1)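 Broth microdilution in cation-adjusted Mueller Hinton II broth, run to CLSI method, triplicate. Cells grown to OD600 ~0.60-0.80, diluted 100-fold; final inoculum 5×10^5 CFU/mL. Compounds from 5 mg/mL DMSO stocks diluted in medium, final 2% (v/v) DMSO plus 0.25% (v/v) glacial acetic acid. Incubated 35 °C for 16-20 h, then MIC read.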

Enterococcus faecium [3] = experiment: Antibacterial activity against copper, erythromycin, teracycline-resistant and vancomycin and teicoplanin-sensitive Enterococcus faecium ATCC BAA2127 assessed as bacterial growth inhibition after 16-20 hrs by broth microdilution method; format: functional
In short: as §1, with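 “CLSI broth” for “Broth”, “broth,” for “broth, run to CLSI method,”, “Cultures” for “Cells”, “about 0.60-0.80,” for “~0.60-0.80,”, “stock” for “stocks”, “°C,” for “°C for”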

Liver = experiment: Half life in human liver S9 at 10 uM after 60 mins by UPLC analysis; format: ADME, subcellular, Liver S9 fraction; settings: s9, 1 h
In short: (§2)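 Pooled human liver S9 (1 mg/mL) with 1 mM NADPH and 10 μM compound in sodium phosphate buffer (0.20 M phosphate, 0.15 M NaCl, pH 7.4), 37 °C for 60 min. Six time points quenched in acetonitrile with internal standard, analysed by UPLC-MRM. Half-life taken from first-order rate constant; CLint scaled with 45 mg protein/g liver and 20 g liver/kg. Run in duplicate.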

[4] = Apparent intrinsic clearance in human liver S9 at 10 uM after 60 mins by UPLC analysis; format: ADME, subcellular, Liver S9 fraction; settings: read-out: CLH(app)
In short: as §2

[5] = Induction of hemolysis in RBC (unknown origin) at 64 ug/ml; settings: erythrocytes
Enterococcus faecium [6] = experiment: Antibacterial activity against vancomycin-susceptible Enterococcus faecium 119-39A assessed as bacterial growth inhibition after 16-20 hrs by broth microdilution method; format: functional
In short: as §1, with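 “CLSI broth” for “Broth”, “broth,” for “broth, run to CLSI method,”, “Cultures” for “Cells”, “about 0.60-0.80,” for “~0.60-0.80,”, “stock” for “stocks”, “°C,” for “°C for”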

Row | Structure (SMILES) | MIC (Enterococcus faecium [1]) [µg/mL] | also measured
1 | CC1=C(C(=O)Nc2ccc(C)cc2C)C(c2cccs2)n2nc(SCc3cccc(Cl)c3)nc2N1 (stereo not drawn) | > 128 | 
2 | CCOC(=O)CSc1nc2n(n1)C(c1ccc(N(C)C)cc1)C(C(N)=O)=C(C)N2 (stereo not drawn) | > 128 | 
3 | CC1=C(C(N)=O)C(c2ccc(C(=O)O)cc2)n2nc(SCCNC(=O)OCc3ccccc3)nc2N1 (stereo not drawn) | > 128 | 
4 | CC1=C(C(N)=O)C(c2ccc(N(C)C)cc2)n2nc(SCc3ccc([N+](=O)[O-])cc3)nc2N1 (stereo not drawn) | 4 (≈ 8.59 µM) | MIC (Enterococcus faecium [2]): 8 µg/mL (≈ 17.2 µM); MIC (Enterococcus faecium [3]): 32 µg/mL (≈ 68.7 µM); MBC (Enterococcus faecium [1]): 16 µg/mL (≈ 34.4 µM); t1/2 (Liver): > 1 h; CLint scaled at 10 µM [4]: < 10.4 mL/min/kg; Activity [5]: 23%; MIC (Enterococcus faecium [6]): 16 µg/mL (≈ 34.4 µM)
5 | CCc1ccc(C2C(C(=O)Nc3ccccc3OC)=C(C)Nc3nc(SCc4ccccc4)nn32)cc1 (stereo not drawn) | > 128 | 
6 | CC1=C(C(N)=O)C(c2cccs2)n2nc(SCc3ccccc3)nc2N1 (stereo not drawn) | > 128 | 
7 | CC1=C(C(N)=O)C(c2ccc(N(C)C)cc2)n2nc(SCc3ccc(C)cc3)nc2N1 (stereo not drawn) | > 128 | 
8 | COC(=O)c1ccc(CSc2nc3n(n2)C(c2ccc(N(C)C)cc2)C(C(N)=O)=C(C)N3)cc1 (stereo not drawn) | > 128 | 
9 | CC1=C(C(N)=O)C(c2ccc(N(C)C)cc2)n2nc(SCc3ccc(C(=O)O)cc3)nc2N1 (stereo not drawn) | > 128 | 
10 | CCN(CC)CCOc1ccc(C2C(C(N)=O)=C(C)Nc3nc(SCc4ccccc4)nn32)cc1 (stereo not drawn) | > 128 | 
11 | CC1=C(C(N)=O)C(c2ccc[nH]2)n2nc(SCc3ccccc3)nc2N1 (stereo not drawn) | > 128 | 
12 | CC1=C(C(N)=O)C(c2ccc(N(C)C)cc2)n2ncnc2N1 (stereo not drawn) | > 128 | 
13 | CCc1ccc(C2C(C(N)=O)=C(C)Nc3nc(SCc4ccccc4)nn32)cc1 (stereo not drawn) | 8 (≈ 19.7 µM) | 
14 | COc1cc(C2C(C(=O)Nc3ccc(C)cc3C)=C(C)Nc3nc(SCc4ccccc4)nn32)ccc1O (stereo not drawn) | 16 (≈ 30.3 µM) | 
15 | CSc1ccc(C2C(C(N)=O)=C(C)Nc3nc(SCc4ccccc4)nn32)cc1 (stereo not drawn) | > 128 | 
16 | CC1=C(C(=O)Nc2ccc(C)cc2C)C(c2ccc(C)cc2)n2nc(SCc3cccc(C)c3)nc2N1 (stereo not drawn) | > 128 | 
17 | CN(C)c1ccc(C2C3=C(CCCC3=O)Nc3nc(SCc4ccccc4)nn32)cc1 (stereo not drawn) | > 128 | 
18 | CC1=C(C(N)=O)C(c2ccc(O)cc2)n2nc(SCc3ccccc3)nc2N1 (stereo not drawn) | > 128 | 
19 | CC1=C(C(N)=O)C(c2ccccc2C(F)(F)F)n2nc(SCc3ccccc3)nc2N1 (stereo not drawn) | > 128 | 
20 | CC1=C(C(N)=O)C(c2ccc(N(C)C)cc2)n2nc(SCc3ccc(C(F)(F)F)cc3)nc2N1 (stereo not drawn) | > 128 | 
21 | CC(=O)Nc1ccc(C2C(C(N)=O)=C(C)Nc3nc(SCc4ccccc4)nn32)cc1 (stereo not drawn) | 128 (≈ 295 µM) | 

Row | Structure (SMILES) | MIC (Enterococcus faecium [1]) [µg/mL] | also measured
22 | CC1=C(C(N)=O)C(c2cccs2)n2ncnc2N1 (stereo not drawn) | > 128 | 
23 | CC1=C(C(N)=O)C(c2ccc(N(C)C)cc2)n2nc(N)nc2N1 (stereo not drawn) | > 128 | 
24 | CC1=C(C(=O)Nc2ccccc2)C(c2ccc(C)cc2)n2nc(SCc3ccccc3C)nc2N1 (stereo not drawn) | > 128 | 
25 | CC1=C(C(N)=O)C(c2ccc(N(C)C)cc2)n2nc(SCCNC(=O)OCc3ccccc3)nc2N1 (stereo not drawn) | > 128 | 
26 | CC1=C(C(N)=O)C(c2ccc(N(C)C)cc2)n2nc(SCc3ccc(SC(F)(F)F)cc3)nc2N1 (stereo not drawn) | 8 (≈ 15.4 µM) | 
27 | CC1=C(C(N)=O)C(c2ccc(N(C)C)cc2)n2nc(Sc3ccccn3)nc2N1 (stereo not drawn) | > 128 | 
28 | CC1=C(C(N)=O)C(c2ccc(N(C)C)cc2)n2nc(SCC(N)=O)nc2N1 (stereo not drawn) | > 128 | 
29 | CCOc1ccccc1C1C2=C(CCCC2=O)Nc2nc(SCc3ccc(C(=O)O)cc3)nn21 (stereo not drawn) | > 128 | 
30 | CC1=C(C(N)=O)C(c2ccc(C(=O)O)cc2)n2nc(SCc3ccccc3)nc2N1 (stereo not drawn) | > 128 | 
31 | COc1ccc(C2C3=C(CCCC3=O)Nc3nc(SCc4ccc(C(=O)O)cc4)nn32)cc1 (stereo not drawn) | > 128 | 
32 | CC1=C(C(N)=O)C(c2ccc(C)cc2)n2nc(SCc3ccccc3)nc2N1 (stereo not drawn) | > 128 | 
33 | CC1=C(C(N)=O)C(c2cccc(OC(C)C)c2)n2nc(SCc3ccccc3)nc2N1 (stereo not drawn) | > 128 | 
34 | CC1=C(C(N)=O)C(c2ccccc2)n2nc(SCc3ccccc3)nc2N1 (stereo not drawn) | > 128 | 
35 | CC1=C(C(N)=O)C(c2ccc(N(C)C)cc2)n2nc(SCc3ccncc3)nc2N1 (stereo not drawn) | 128 (≈ 304 µM) | 
36 | CC1=C(C(N)=O)C(c2ccc(SC(F)(F)F)cc2)n2nc(SCc3ccccc3)nc2N1 (stereo not drawn) | > 128 | 
37 | CC1=C(C(N)=O)C(c2ccc([N+](=O)[O-])cc2)n2nc(SCc3ccccc3)nc2N1 (stereo not drawn) | 64 (≈ 151 µM) | 
38 | CNC(=O)C1=C(C)Nc2nc(SCc3ccccc3)nn2C1c1ccc(N(C)C)cc1 (stereo not drawn) | 8 (≈ 18.4 µM) | 
39 | CC1=C(C(N)=O)C(c2ccc(Cl)cc2)n2nc(SCc3ccccc3)nc2N1 (stereo not drawn) | > 128 | 
40 | CC1=C(C(N)=O)C(c2cccc(OC(F)(F)F)c2)n2nc(SCc3ccccc3)nc2N1 (stereo not drawn) | 16 (≈ 34.7 µM) | 
41 | CC1=C(C(N)=O)C(c2ccc(C#N)cc2)n2nc(SCc3ccccc3)nc2N1 (stereo not drawn) | 16 (≈ 39.8 µM) | 
